Measured values of several laboratories.
Each line is one published result; the experiments were not run side by side.

SMILES	target or system	test	system	conditions	measurement	value
CNC(C)Cc1ccc2c(c1)OCO2 (stereo not drawn)	–	metabolic stability	human, liver microsomes	0.5 µM	half-life	> 150 min
CC(C)(N)CNC(=O)O[C@H]1CCC[C@@]2(C1)OOC1(O2)C2CC3CC(C2)CC1C3 (stereo partly drawn)	–	–	male CD-1 mouse, plasma	intravenous, 3 mg/kg	MRT(0-inf)	32.5 min
COCC1=N[C@@]2(O)[C@H](C(=O)N(C)OC)[C@@H](c3ccccc3)[C@]3(c4ccc(OC)cc4)Oc4cc(OC)cc(OC)c4[C@]23N1	–	metabolic stability	human, liver microsomes	1 µM, pH 7.4	half-life	24.8 min
Cn1cc2c3c1C(=O)C(N)=CC3=[N+](C)CC2	HepG2	cell growth or viability, MTT	–	72 h	CC50	1000 nM
COc1ccc([C@@]23Oc4cc(OC)cc(OC)c4[C@@]24NC(C)=N[C@@]4(O)[C@H](C(=O)N(C)OC)[C@H]3c2ccccc2)cc1	–	metabolic stability	human, liver microsomes	–	half-life	120 min
CNC(C)Cc1ccc2n[se]nc2c1 (stereo not drawn)	–	metabolic stability	human, liver microsomes	0.5 µM	half-life	> 150 min
CN1CCN(S(=O)(=O)c2cc([N+](=O)[O-])ccc2N(CCOS(C)(=O)=O)CCOS(C)(=O)=O)CC1	–	–	female SCID mouse, plasma	intraperitoneal, 25 mg/kg	MRT(0-inf)	25.2 min
NCCNC(=O)O[C@H]1CCC[C@@]2(C1)OOC1(O2)C2CC3CC(C2)CC1C3 (stereo partly drawn)	–	–	male CD-1 mouse, plasma	intravenous, 3 mg/kg	MRT(0-inf)	35.2 min
Cn1cc2c3c1C(=O)C(N)=CC3=NCC2	HepG2	cell growth or viability, MTT	–	72 h	CC50	2000 nM
